Results: ChEMBL document CHEMBL3351792, “Limonoids from the Leaves and Twigs of Walsura yunnanensis” (J Nat Prod, 2014)

What was measured:
Format in all cases: functional, cell-based
A549 = experiment: Cytotoxicity against human A549 cells after 48 hrs by MTS assay; details: A549, 48 h
In short: (§1)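 Cells grown in RPMI 1640 with 10% FBS and penicillin/streptomycin at 37 °C under 5% CO2. Adherent lines were seeded at 1 × 10^4 cells/well and left to attach for 12 h. Compounds in DMSO were tested at 0.064, 0.32, 1.6, 8 and 40 μM, in triplicate, for 48 h, with cisplatin as positive control. MTS was then added and formazan dissolved in 20% SDS (12 h, room temperature). OD read at 490 nm; IC50 by Reed and Muench method.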

[1] = Cytotoxicity against human HL60 cells after 48 hrs by MTS assay; details: HL-60, 48 h; in short: as §1
SMMC-7721 = experiment: Cytotoxicity against human SMMC7721 cells after 48 hrs by MTS assay; details: SMMC-7721, 48 h; in short: as §1
SW480 = experiment: Cytotoxicity against human SW480 cells after 48 hrs by MTS assay; details: SW480, 48 h; in short: as §1
MCF7 = experiment: Cytotoxicity against human MCF7 cells after 48 hrs by MTS assay; details: MCF7, 48 h; in short: as §1
[2] = Cytotoxicity against human BEAS2B cells after 48 hrs by MTS assay; details: BEAS-2B

SMILES	IC50 (A549) [µM]	IC50 [1] [µM]	IC50 (SMMC-7721) [µM]	IC50 (SW480) [µM]	IC50 (MCF7) [µM]	IC50 [2] [µM]
CO[C@@H]1C=C([C@@H]2C[C@H]3O[C@@]34[C@@]2(C)C[C@H](O)[C@@H]2[C@@]3(C)C=CC(=O)C(C)(C)C3=C(O)C(=O)[C@]24C)[C@@H](OC)O1	3.7	3.6	2.4	3.5	4.2	5
CC1(C)C(=O)C=C[C@@]2(C)C1=C(O)C(=O)[C@]1(C)[C@@H]2[C@@H](O)C[C@@]2(C)[C@H](C3=CC(=O)O[C@@H]3O)C[C@H]3O[C@]321	2.6	3.1	2.2	2.4	3.9	9.4
